Experimental data published in PubChem BioAssay AID651922 (Vanderbilt Specialized Chemistry Center, 2012).
Calls of active or inactive are those of the source. How the calls were made is not given here.

Target: Muscarinic acetylcholine receptor M3 (Homo sapiens) (UniProt P20309)
Test: ACh response enhancement at M3 – CHO cells, human M3, selectivity assay for M5 PAM project (AID 651922)
How it was run: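 System: CHO-K1 cells stably expressing human M3 muscarinic receptor, Fluo-4 loaded; compound dosing: final DMSO 0.3% in assay wells; schedule: dye loading 45-60 min at 37 °C before assay; technique: Fluo-4 fluorescence calcium mobilization measurement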

Chain of Muscarinic acetylcholine receptor M3 (Homo sapiens) (P20309 whole entry, looked up): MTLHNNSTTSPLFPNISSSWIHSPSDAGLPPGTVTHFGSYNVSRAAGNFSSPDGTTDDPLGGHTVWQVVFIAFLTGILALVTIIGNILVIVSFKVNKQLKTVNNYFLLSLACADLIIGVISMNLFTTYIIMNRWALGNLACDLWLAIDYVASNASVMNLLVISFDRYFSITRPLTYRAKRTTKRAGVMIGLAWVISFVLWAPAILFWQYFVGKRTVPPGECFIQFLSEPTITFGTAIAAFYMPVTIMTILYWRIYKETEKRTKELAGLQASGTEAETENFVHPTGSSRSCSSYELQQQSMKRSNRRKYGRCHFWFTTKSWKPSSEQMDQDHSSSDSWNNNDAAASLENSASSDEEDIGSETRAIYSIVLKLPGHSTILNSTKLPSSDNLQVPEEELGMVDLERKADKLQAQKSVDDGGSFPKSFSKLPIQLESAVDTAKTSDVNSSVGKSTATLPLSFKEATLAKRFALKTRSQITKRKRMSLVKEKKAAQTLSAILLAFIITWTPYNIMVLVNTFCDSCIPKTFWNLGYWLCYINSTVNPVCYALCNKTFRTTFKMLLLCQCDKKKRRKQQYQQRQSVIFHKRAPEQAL

For `O=C1C(=O)N(CCOc2ccccc2)c2ccc(OC(F)(F)F)cc21`, the outcome was “inactive”.
